Calls of active or inactive are those of the source.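 Rule for the calls: active = compounds that lower cell viability signal with a fitted half-maximal concentration within ten times the top tested dose; inconclusive = flat curve inhibiting 30 to 70%, or an unreliable fit; inactive = the rest.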

System in the first assay: not listed separately
Nature of the assay: MALME3 melanoma cell viability loss, dose response, orthogonal assay for MITF inhibitor project, CellTiter-Glo, dry powder samples (AID 540339). The settings on record: MALME3 melanoma viability, CellTiter-Glo luminescence, 24 h; at 35 µM (top of the series). In a few lines:
(§1)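 Material: MALME3 melanoma cells. Medium: IMDM with 10% FBS, without phenol red. Dosing: compound dose-response series delivered by pin transfer. Schedule: 24 h compound treatment at 37 °C. Technique: CellTiter-Glo luminescence reporting cellular ATP.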
(In general: Cellular ATP, detected with luciferase, serves as a proxy for viable cell number.)
Turning to `CC1CCCCC1NC(=O)/C(C#N)=C/C=C/c1ccccc1[N+](=O)[O-]` (stereo unspecified), the activity change, negative = inhibition is 2.17% (inactive).

Another assay relates to MALME3 melanoma viability, CellTiter-Glo luminescence, 24 h. The description is as above.
Details: not given
In a few lines: as §1
With `O=C(Cn1ncc(Cl)c(Cl)c1=O)N1CCc2ccccc21`, the AC50 was 5.07 µM.
On the same count and under the same terms, the same measure for `CCN1CCCC1CNC(=O)c1ccc2c(c1)NC(=O)/C(=C\c1ccc(C)cc1)S2` (stereo unspecified): 20 µM; for `CC(C)C(CCNC1CCN(C)CC1)c1ccc(Cl)cc1` (stereo unspecified): 4.04 µM; for `N=c1n(CCN2CCCC2)c2ccccc2n1CC(O)c1ccc(Cl)c(Cl)c1` (stereo unspecified): 18.6 µM.
Turning to `Cc1ccc(C(=O)N/N=C/c2ccc([N+](=O)[O-])s2)cc1`, the AC50 was 14.8 µM.
Still for that read-out and setting: the result for `CC1(C)CC(NC(=O)c2ccc(Cl)c(S(=O)(=O)N(Cc3ccccc3)c3ccccc3)c2)CC(C)(C)N1` reads 17.4 µM; that for `CC1CN(C(=O)CCC(=O)NCCCN2CCC(Cc3ccccc3)CC2)c2cc(Cl)ccc2O1` (stereo unspecified), 29.9 µM.
For the compound `Cc1[nH]c2ccccc2c1C(=O)CCl`, the AC50 was 31.8 µM.
The same measure, in the same setting: the result for `Cc1nc2ccccc2n1/N=C/c1ccc([N+](=O)[O-])s1` reads 10.3 µM; that for `O=C(CNc1cccc2ccccc12)N/N=C/c1ccc([N+](=O)[O-])o1`, 20 µM.
Still for that read-out and setting: the same measure for `COc1ccc(S(=O)(=O)N(C(C)=O)c2ccc(OC(C)=O)c3ccccc23)cc1[N+](=O)[O-]`: 4.21 µM; for `C=CCNC1=C(Cl)C(=O)c2ccccc2C1=O`: 8.93 µM; for `Cc1ccc(C(C)C)c(OCc2nn(CC(=O)c3ccc(Cl)cc3)c3[n+]2CCCCC3)c1`: 23.1 µM.
With `CCN1CCN(C2=C(NS(=O)(=O)c3ccc(Br)cc3)C(=O)c3ccccc3C2=O)CC1`, the concentration at half-maximal activity (AC50) is 17.7 µM.
Still for that read-out and setting: the result for `COc1cc2c(cc1OC)C(c1ccccc1)N(C(=O)CCl)CC2` (stereo unspecified) reads 18 µM; that for `CCN1c2ccccc2NC2N=C(OC)C(c3ccccc3)C21` (stereo unspecified), 7.91 µM; that for `O=c1c(Cl)c2oc3ccccc3nc-2c2ccccc12`, 18.2 µM.
Still for that read-out and setting: the same measure for `CC1CCN(CC(CS(=O)(=O)c2ccc([N+](=O)[O-])cc2)N2CCC(C)CC2)CC1` (stereo unspecified): 18.6 µM.
Same read-out and setting: the same measure for `O=C(COc1ccccc1)N/N=C/c1ccc([N+](=O)[O-])o1`: 19.1 µM; for `CCN(CC)CCNC(=O)c1c(C)n(-c2ccccc2)c2cc(Br)c(OC)cc12`: 34.1 µM.
As for `CC1=NNC(=O)/C1=C\c1cn(-c2ccccc2)nc1-c1ccc(F)cc1`, the concentration at half-maximal activity (AC50) is 36.5 µM.
Take `O=C(Nc1ccc(-c2nc3ncccc3o2)cc1)c1ccc([N+](=O)[O-])o1`: the half-maximal activity concentration (AC50) is 14.5 µM.
Still for that read-out and setting: the result for `COc1cc(/C=N/NC(N)=O)c(Br)cc1OCC(=O)Nc1ccccc1C` reads 32.8 µM; that for `CN(C)CCCNC(=O)/C(=C\c1ccc(-c2ccc(Br)cc2)o1)NC(=O)c1ccccc1`, 17.4 µM; that for `O=C(Nc1ccc(N2CCN(C(=O)c3ccccc3)CC2)cc1)c1ccc([N+](=O)[O-])o1`, 16.7 µM.

As a reminder, the AC50 is the concentration at which the activity in the assay is half-maximal.

Source of the values: PubChem BioAssay AID540339 (Broad Institute, 2011).
